Columns and labels:
[1] = Displacement of [3H]-Di-o-tolyguanidine from guinea pig sigma2 receptor after 120 mins by liquid scintillation counting analysis; design: species or system Cavia porcellus
[2] = molecular target: 5-hydroxytryptamine receptor 2B (Homo sapiens, UniProt P41595); test: Binding affinity to human 5-HT2B receptor
[3] = molecular target: T1, Cytochrome P450 1A2 (Homo sapiens, UniProt P05177); test: Inhibition of human recombinant CYP1A2; assay type: ADME
T1 sequence (P05177 whole entry): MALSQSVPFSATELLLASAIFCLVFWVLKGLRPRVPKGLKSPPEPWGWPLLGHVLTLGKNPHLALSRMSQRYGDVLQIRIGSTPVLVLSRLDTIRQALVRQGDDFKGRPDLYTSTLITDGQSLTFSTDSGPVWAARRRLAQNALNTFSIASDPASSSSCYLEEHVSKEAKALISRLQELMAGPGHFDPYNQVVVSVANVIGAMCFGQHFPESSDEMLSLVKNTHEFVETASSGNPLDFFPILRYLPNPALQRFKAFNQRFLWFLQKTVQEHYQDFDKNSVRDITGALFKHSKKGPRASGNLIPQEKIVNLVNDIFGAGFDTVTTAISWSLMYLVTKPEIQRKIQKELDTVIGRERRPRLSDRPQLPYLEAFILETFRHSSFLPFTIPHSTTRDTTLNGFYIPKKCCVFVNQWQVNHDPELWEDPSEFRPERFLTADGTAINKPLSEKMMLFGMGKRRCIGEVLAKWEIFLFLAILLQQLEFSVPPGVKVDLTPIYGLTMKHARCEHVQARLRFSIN

[4] = tested on: Liver microsomes; test: Intrinsic clearance in rat liver microsomes assessed per milligram of protein; assay type: ADME, Microsome
[5] = molecular target: Cytochrome P450 3A4 (Homo sapiens, UniProt P08684); test: Inhibition of human recombinant CYP3A4; assay type: ADME
[6] = molecular target: Cytochrome P450 2C9 (Homo sapiens, UniProt P11712); test: Inhibition of human recombinant CYP2C9; assay type: ADME
[7] = molecular target: Voltage-gated inwardly rectifying potassium channel KCNH2 (Homo sapiens, UniProt Q12809); test: Binding affinity to human ERG channel by patch clamp assay
[8] = tested on: Salmonella typhimurium; test: Genotoxicity in Salmonella typhimurium by Ames test; assay type: toxicity, organism-based; conditions: salmonella enterica subsp. enterica serovar typhimurium
[9] = tested on: HepG2; test: Cytotoxicity against human HepG2 cells up to 100 uM by neutral red uptake assay; assay type: cell-based
[10] = tested on: Liver microsomes; test: Intrinsic clearance in human liver microsomes assessed per milligram of protein; assay type: ADME, Microsome
[11] = molecular target: Cytochrome P450 2C19 (Homo sapiens, UniProt P33261); test: Inhibition of human recombinant CYP2C19; assay type: ADME
[12] = molecular target: Sigma non-opioid intracellular receptor 1 (Homo sapiens, UniProt Q99720); test: Displacement of [3H]-(+)-pentazocine from human sigma1 receptor transfected in HEK293 cells after 120 mins by liquid scintillation counting analysis; assay type: cell-based
[13] = tested on: Liver; test: Intrinsic clearance in mouse liver microsomes assessed per milligram of protein; assay type: ADME, Microsome
[14] = tested on: Mus musculus; test: Antinociceptive activity in CD1 mouse assessed as inhibition of capsaicin-induced mechanical hypersensitivity at 80 mg/kg, po administered 30 mins before capsaicin-challenge measured after 15 mins; assay type: functional
[15] = Dissociation constant, pKa of the compound; assay type: physicochemical
Procedure, shortened: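 pKa measured experimentally by pH-metric titration on an automated GlpKa instrument.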

[16] = tested on: Mus musculus; test: Antinociceptive activity in CD1 mouse assessed as inhibition of formalin-induced pain at 40 mg/kg, ip administered 15 mins before formalin-challenge measured after 15 to 30 mins; assay type: functional; conditions: route intraperitoneal
Procedure, shortened: (§1)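 Male CD1 mice, 6–8 weeks old (n = 8–12 per group), were dosed ip at 10 mL/kg in 0.5% HPMC vehicle. 15 min later, 20 μL of 2.5% formalin (0.92% formaldehyde) was injected into the right hind paw, midplantar. Licking/biting time was scored 0–5 min (phase I) and 15–30 min (phase II).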

[17] = tested on: HepG2; test: Cytotoxicity against human HepG2 cells up to 100 uM by MTT assay; assay type: cell-based
[18] = molecular target: Cytochrome P450 2D6 (Homo sapiens, UniProt P10635); test: Inhibition of human recombinant CYP2D6; assay type: ADME
[19] = tested on: Mus musculus; test: Antinociceptive activity in CD1 mouse assessed as inhibition of formalin-induced pain at 80 mg/kg, ip administered 15 mins before formalin-challenge measured after 15 to 30 mins; assay type: functional; conditions: route intraperitoneal; procedure, shortened: as §1
[20] = Kinetic solubility of the compound; assay type: physicochemical; conditions: read-out: Kinetic_solubility
Procedure, shortened: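 Kinetic solubility: compound solution at 1% DMSO in phosphate buffer, pH 7.4, quantified by HPLC.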

[21] = tested on: Mus musculus; test: Antinociceptive activity in ip dosed CD1 mouse assessed as inhibition of formalin-induced pain administered 15 mins before formalin-challenge measured after 15 to 30 mins; assay type: functional, organism-based; procedure, shortened: as §1

Chain of Sigma non-opioid intracellular receptor 1 (Q99720 whole entry): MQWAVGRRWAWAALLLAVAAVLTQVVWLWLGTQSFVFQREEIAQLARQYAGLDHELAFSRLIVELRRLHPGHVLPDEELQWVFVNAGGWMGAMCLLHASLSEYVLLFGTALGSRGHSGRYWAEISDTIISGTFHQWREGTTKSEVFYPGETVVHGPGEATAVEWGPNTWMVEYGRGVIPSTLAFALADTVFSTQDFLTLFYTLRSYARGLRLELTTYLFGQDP
Chain of Voltage-gated inwardly rectifying potassium channel KCNH2 (Q12809 whole entry): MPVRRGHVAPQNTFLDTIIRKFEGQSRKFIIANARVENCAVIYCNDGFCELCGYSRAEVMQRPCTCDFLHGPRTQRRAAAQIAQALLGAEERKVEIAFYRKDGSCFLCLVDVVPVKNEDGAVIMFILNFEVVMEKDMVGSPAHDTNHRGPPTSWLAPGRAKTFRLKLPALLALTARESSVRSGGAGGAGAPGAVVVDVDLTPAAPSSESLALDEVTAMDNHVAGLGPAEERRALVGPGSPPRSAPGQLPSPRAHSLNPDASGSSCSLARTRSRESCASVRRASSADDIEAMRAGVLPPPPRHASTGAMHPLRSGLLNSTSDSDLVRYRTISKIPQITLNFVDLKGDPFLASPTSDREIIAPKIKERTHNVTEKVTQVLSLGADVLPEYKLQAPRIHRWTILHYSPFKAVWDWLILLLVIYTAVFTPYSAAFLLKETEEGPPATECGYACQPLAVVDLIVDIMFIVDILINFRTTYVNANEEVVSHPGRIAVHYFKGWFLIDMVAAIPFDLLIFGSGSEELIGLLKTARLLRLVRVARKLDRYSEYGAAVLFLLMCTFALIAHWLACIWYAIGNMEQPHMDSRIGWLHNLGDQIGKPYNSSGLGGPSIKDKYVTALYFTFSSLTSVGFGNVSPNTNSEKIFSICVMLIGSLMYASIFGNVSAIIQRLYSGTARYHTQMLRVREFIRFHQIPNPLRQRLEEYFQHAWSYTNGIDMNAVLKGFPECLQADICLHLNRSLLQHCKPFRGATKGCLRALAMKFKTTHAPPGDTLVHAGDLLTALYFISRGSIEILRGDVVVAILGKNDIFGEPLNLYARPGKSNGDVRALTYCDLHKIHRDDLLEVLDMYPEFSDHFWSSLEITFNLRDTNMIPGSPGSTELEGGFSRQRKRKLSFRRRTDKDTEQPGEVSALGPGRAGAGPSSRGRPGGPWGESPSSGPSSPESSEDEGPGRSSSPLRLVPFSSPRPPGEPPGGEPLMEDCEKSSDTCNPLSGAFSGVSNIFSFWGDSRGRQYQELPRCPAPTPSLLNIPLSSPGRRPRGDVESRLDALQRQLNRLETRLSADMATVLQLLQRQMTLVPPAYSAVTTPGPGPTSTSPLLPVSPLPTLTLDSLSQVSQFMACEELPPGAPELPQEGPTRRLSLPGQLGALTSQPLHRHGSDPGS
Chain of Cytochrome P450 2C19 (P33261 whole entry): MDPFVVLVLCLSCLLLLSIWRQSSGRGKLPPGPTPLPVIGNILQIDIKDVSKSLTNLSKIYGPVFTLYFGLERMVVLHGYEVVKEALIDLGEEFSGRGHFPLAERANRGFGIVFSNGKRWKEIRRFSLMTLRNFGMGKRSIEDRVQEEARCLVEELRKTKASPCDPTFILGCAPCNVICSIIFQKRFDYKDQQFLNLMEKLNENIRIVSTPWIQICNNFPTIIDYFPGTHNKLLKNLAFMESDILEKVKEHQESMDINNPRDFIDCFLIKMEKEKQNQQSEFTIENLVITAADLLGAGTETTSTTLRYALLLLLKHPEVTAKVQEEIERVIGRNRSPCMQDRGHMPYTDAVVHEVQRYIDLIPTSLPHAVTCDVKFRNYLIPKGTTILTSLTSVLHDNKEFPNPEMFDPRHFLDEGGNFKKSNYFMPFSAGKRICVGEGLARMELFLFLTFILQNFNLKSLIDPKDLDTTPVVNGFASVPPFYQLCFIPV
Chain of Cytochrome P450 3A4 (P08684 whole entry): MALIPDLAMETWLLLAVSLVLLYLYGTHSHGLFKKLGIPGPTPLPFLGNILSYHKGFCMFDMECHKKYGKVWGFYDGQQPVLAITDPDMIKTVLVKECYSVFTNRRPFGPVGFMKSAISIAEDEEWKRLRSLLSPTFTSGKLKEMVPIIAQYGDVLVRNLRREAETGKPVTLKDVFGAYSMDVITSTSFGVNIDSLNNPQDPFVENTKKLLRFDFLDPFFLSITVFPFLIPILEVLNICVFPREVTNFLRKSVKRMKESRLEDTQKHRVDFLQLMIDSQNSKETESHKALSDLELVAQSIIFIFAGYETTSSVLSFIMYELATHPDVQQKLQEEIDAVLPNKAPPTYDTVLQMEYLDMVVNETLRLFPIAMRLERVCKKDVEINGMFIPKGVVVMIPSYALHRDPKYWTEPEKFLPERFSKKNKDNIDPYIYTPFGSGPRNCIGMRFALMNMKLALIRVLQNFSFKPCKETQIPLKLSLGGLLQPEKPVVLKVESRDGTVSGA
Chain of 5-hydroxytryptamine receptor 2B (P41595 whole entry): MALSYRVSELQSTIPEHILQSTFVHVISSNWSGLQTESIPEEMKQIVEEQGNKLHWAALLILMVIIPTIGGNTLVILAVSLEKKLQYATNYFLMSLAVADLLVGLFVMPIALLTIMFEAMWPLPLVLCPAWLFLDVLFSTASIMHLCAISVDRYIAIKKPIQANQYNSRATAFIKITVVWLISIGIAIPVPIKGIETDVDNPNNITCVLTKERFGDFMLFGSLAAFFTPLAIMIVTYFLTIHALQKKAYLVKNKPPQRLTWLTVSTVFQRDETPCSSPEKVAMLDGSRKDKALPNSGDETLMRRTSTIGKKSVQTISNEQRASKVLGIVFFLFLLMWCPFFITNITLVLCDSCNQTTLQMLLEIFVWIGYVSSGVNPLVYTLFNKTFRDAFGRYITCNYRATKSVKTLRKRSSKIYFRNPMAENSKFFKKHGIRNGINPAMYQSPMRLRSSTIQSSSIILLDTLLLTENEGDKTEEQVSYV
Chain of Cytochrome P450 2C9 (P11712 whole entry): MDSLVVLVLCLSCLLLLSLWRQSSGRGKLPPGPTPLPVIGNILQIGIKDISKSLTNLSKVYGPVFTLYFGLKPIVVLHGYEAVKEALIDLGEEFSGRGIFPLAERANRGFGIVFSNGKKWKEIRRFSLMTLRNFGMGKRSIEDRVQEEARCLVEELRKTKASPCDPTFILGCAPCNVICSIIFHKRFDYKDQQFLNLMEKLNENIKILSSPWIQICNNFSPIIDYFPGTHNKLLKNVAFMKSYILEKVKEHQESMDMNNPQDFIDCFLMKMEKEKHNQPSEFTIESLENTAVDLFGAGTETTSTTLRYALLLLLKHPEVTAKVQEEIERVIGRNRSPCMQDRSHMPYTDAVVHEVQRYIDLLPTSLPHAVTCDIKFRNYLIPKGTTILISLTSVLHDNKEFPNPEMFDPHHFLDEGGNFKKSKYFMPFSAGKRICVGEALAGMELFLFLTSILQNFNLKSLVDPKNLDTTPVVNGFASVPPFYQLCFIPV
Chain of Cytochrome P450 2D6 (P10635 whole entry): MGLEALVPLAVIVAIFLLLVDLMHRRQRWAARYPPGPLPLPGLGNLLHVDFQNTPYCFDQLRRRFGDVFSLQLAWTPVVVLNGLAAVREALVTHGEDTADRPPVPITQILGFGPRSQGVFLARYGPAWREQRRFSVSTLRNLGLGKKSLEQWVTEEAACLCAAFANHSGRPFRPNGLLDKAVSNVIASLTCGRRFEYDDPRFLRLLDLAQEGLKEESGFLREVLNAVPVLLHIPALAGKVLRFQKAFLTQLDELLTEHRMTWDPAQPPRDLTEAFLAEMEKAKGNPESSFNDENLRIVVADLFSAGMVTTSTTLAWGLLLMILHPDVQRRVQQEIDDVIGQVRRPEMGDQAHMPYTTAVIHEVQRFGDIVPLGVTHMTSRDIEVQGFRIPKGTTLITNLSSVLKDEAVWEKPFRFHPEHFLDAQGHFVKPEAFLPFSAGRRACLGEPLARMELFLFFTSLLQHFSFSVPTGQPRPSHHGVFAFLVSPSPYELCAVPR

Structure (SMILES) | Ki [1] | Ki [12] | further results
Cc1cc(OCCN2CCOCC2)nn1-c1ccc2ccccc2c1 | 1 µM |  | 
CC(C)CCOc1ccc2c(c1)[C@H]1OCCC[C@H]1[C@@H](C1CCOCC1)N2 [listing 1 of 2 here] | 1 µM | 0.03 µM | Ki [2]: 5.3 µM; IC50 [3]: > 5 µM; CLH [4]: 21.7 µL/min; IC50 [5]: > 5 µM; IC50 [6]: > 5 µM; IC50 [7]: > 10 µM; Activity [8]: Non-toxic; Activity [9]: Non-toxic; CLH [10]: 5 µL/min; IC50 [11]: > 5 µM; CLH [13]: 15.1 µL/min; inhibition in vivo at 80 mg/kg [14]: 63%; pKa [15]: 3.8; inhibition in vivo at 40 mg/kg [16]: 40%; Activity [17]: Non-toxic; IC50 [18]: > 5 µM; inhibition in vivo at 80 mg/kg [19]: 81%
CCCCCc1ccc2c(c1)[C@H]1OCCC[C@H]1[C@@H](C1CCCCC1)N2 | 1 µM | 0.019 µM | solubility kinetic [20]: < 1 µM
CCCCCc1ccc2c(c1)[C@@H]1OCCC[C@@H]1[C@H](C1CCCCC1)N2 | 1 µM | > 1 µM | 
CC(C)CCOc1ccc2c(c1)[C@H]1OCCC[C@H]1[C@@H](C1CCCCC1)N2 | 1 µM | 0.014 µM | solubility kinetic [20]: < 1 µM
CC(C)CCOc1ccc2c(c1)[C@@H]1OCCC[C@@H]1[C@H](C1CCCCC1)N2 | 1 µM | > 1 µM | 
CC(C)CCOc1ccc2c(c1)[C@@H]1OCCC[C@@H]1[C@H](C1CCOCC1)N2 | 1 µM | > 1 µM | 
CC(C)CCOc1ccc2c(c1)[C@H]1OCCC[C@H]1[C@@H](C1CCOCC1)N2 [listing 2 of 2 here] |  |  | inhibition [21]: Dose-dependent effect
CCCCOc1ccc2c(c1)[C@H]1OCC[C@H]1[C@@H](C1CCCCC1)N2 (racemic) | 1 µM | > 1 µM | 
CC(C)CCOc1ccc2c(c1)[C@H]1OCC[C@H]1[C@@H](C1CCCCC1)N2 (racemic) | 1 µM | 0.108 µM | 
CCCCCc1ccc2c(c1)[C@H]1OCCC[C@H]1[C@@H](C(CC)CC)N2 (racemic) | 1 µM | 0.41 µM | 
CCCCCc1ccc2c(c1)[C@H]1OCCC[C@H]1[C@@H](C1CCOCC1)N2 (racemic) | 1 µM | 0.067 µM | 
CCCCOc1ccc2c(c1)[C@H]1OCCC[C@H]1[C@@H](C1CC1)N2 (racemic) | 1 µM | > 1 µM | 
CCCCOc1ccc2c(c1)[C@H]1OCCC[C@H]1[C@@H](c1ccccc1)N2 (racemic) | 1 µM | > 1 µM | 
CC(C)CCOc1ccc2c(c1)[C@H]1OCCC[C@H]1[C@@H](C1CCCC1)N2 (racemic) | 1 µM | 0.124 µM | 
CC(C)CCOc1ccc2c(c1)[C@H]1OCCC[C@H]1[C@@H](C1CCOCC1)N2 (racemic) |  | 0.084 µM | 
CC(C)CCOc1ccc2c(c1)[C@H]1OCCC[C@H]1[C@@H](C1CCNCC1)N2 (racemic) | 1 µM | 0.536 µM | 
CCN1CCC([C@H]2Nc3ccc(OCCC(C)C)cc3[C@H]3OCCC[C@H]32)CC1 (racemic) | 1 µM | 0.317 µM | 
CC(C)CCOc1ccc2c(c1)[C@H]1OCCC[C@H]1[C@@H](C1CCN(Cc3ccccc3)CC1)N2 (racemic) | 1 µM | 0.015 µM | solubility kinetic [20]: < 1 µM
CCCCCc1ccc2c(c1)[C@H]1OCCC[C@H]1[C@@H](C1CCCCC1)N2 (racemic) |  | 0.043 µM | 

Structure (SMILES) | Ki [1] | Ki [12] | further results
CC(C)CCOc1ccc2c(c1)[C@H]1OCCC[C@H]1[C@@H](C1CCCCC1)N2 (racemic) |  | 0.052 µM | 
Clc1cccc(Oc2ccc3c(c2)[C@H]2OCCC[C@H]2[C@@H](C2CCCCC2)N3)c1 (racemic) | 1 µM | 0.377 µM | 
Clc1cccc(Oc2ccc3c(c2)[C@H]2OCCC[C@H]2[C@H](C2CCCCC2)N3)c1 (racemic) | 1 µM | > 1 µM | 
Clc1ccccc1Oc1ccc2c(c1)[C@H]1OCCC[C@H]1[C@@H](C1CCCCC1)N2 (racemic) | 1 µM | > 1 µM | 
Clc1ccc(Oc2ccc3c(c2)[C@H]2OCCC[C@H]2[C@@H](C2CCCCC2)N3)cc1Cl (racemic) | 1 µM | 0.079 µM | 
c1ccc(Oc2ccc3c(c2)[C@H]2OCCC[C@H]2[C@@H](C2CCCCC2)N3)cc1 (racemic) | 1 µM | > 1 µM | 
c1ccc2c(c1)N[C@H](C1CCCCC1)[C@@H]1CCCO[C@H]21 (racemic) | 1 µM | > 1 µM | 
CCCCc1ccc2c(c1)[C@H]1OCCC[C@H]1[C@@H](C1CCCCC1)N2 (racemic) | 1 µM | > 1 µM | 
CCCCOc1ccc2c(c1)[C@H]1OCCC[C@H]1[C@@H](C1CCCCC1)N2 (racemic) | 1 µM | 0.178 µM | 
Fc1ccc(COc2ccc3c(c2)[C@H]2OCCC[C@H]2[C@@H](C2CCCCC2)N3)cc1 (racemic) | 1 µM | > 1 µM | 
c1cc2c(cc1C1CCCCC1)[C@H]1OCCC[C@H]1[C@@H](C1CCCCC1)N2 (racemic) | 1 µM | > 1 µM | 
c1ccc(-c2ccc3c(c2)[C@H]2OCCC[C@H]2[C@@H](C2CCCCC2)N3)cc1 (racemic) | 1 µM | > 1 µM | 
CCCNS(=O)(=O)c1ccc2c(c1)[C@H]1OCCC[C@H]1[C@@H](C1CCCCC1)N2 (racemic) | 1 µM | > 1 µM | 
O=C(Nc1ccc2c(c1)[C@H]1OCCC[C@H]1[C@@H](C1CCCCC1)N2)c1ccccc1 (racemic) | 1 µM | > 1 µM | 
Clc1ccc(Oc2ccc3c(c2)[C@H]2OCC[C@H]2[C@@H](C2CCCCC2)N3)cc1 (racemic) | 1 µM | 0.302 µM | 
CCCCCc1ccc2c(c1)[C@H]1OCC[C@H]1[C@@H](C1CCCCC1)N2 (racemic) | 1 µM | 0.245 µM | 
Clc1ccc(Oc2ccc3c(c2)[C@H]2OCCC[C@H]2[C@@H](C2CCCCC2)N3)cc1 (racemic) | > 1 µM | 0.194 µM | solubility kinetic [20]: < 0.4 µM
Clc1ccc(Oc2ccc3c(c2)[C@H]2OCCC[C@H]2[C@H](C2CCCCC2)N3)cc1 (racemic) | 1 µM | > 1 µM | 
O=C(CCCN1CCC(O)(c2ccc(Cl)cc2)CC1)c1ccc(F)cc1 [HALOPERIDOL] | 1 µM |  | 

Source: ChEMBL document CHEMBL2331108, “Synthesis and biological evaluation of a new series of hexahydro-2H-pyrano[3,2-c]quinolines as novel selective σ1 receptor ligands” (J Med Chem, 2013)
